Assay [1] in a line: HUVEC growth inhibition – cell-based, human, primary screen (AID 575;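 active means viability at or below 30% in both replicate assays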;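 further: 100% = median of untreated cell wells with 0.1% DMSO on each plate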). The note with it: HUVEC proliferation, CellTiter-Glo luminescence, 72 h; at 10 µM; stronger effect = lower value. An outline of the steps: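 Assay system: primary human umbilical vein endothelial cells / Buffer or medium: endothelial basal medium with 2% FBS plus growth supplements / Compound dosing: one dose, 10 µM final, 0.1% DMSO / Timing: 72 h treatment at 37 °C / Signal: CTG luminescence / Benchmarks: 32 DMSO-only cell-control wells (high), 32 MePR drug-control wells (low) per plate / Plate: collagen-coated 384-well format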

Assay [2] is described as follows: H69AR cell proliferation blockers – human, duplicate replicates, primary screen (AID 580).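 Further: 100% = mean luminescence of untreated wells and 0% = no signal.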 The note with it: H69AR lung tumor cells viability, ATP luminescence, 72 h; at 10 µM; stronger effect = lower value.
Assay [3] can be described thus: MRP1 drug-resistance reversers in H69AR cells – cell-based, doxorubicin co-treatment, pilot screen (AID 601;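 active means viability loss from added drug above about 55%, and viability with drug at most 40%, in both replicates, limit read from the data, passing the limit was not always enough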). The note with it: CellTiter-Glo, 72 h, at 10 µM; for differential viability (reversal): stronger effect = higher value. For orientation: Cellular ATP, detected with luciferase, serves as a proxy for viable cell number.
Assay [4] can be described thus: yeast transport mutant growth inhibition pilot in 384-well plates, post-Golgi transport modulator project (AID 636; in the data active means inhibition above about 31%). The following applies: absorbance 615 nm, about 18 h, stronger effect = higher value.
The nature of assay [5]: growth suppression of yeast trafficking mutant, preliminary HTS, modulators of trafficking downstream of Golgi apparatus project, 1536-format plate, OD 615 nm (AID 637; in the data active means inhibition above about 30%). The following applies: yeast transport mutant growth, absorbance 615 nm, 18 h; stronger effect = higher value.
[6] abbreviates: H69AR cells + 2 uM doxorubicin, measured here: viability with 2 uM doxorubicin, stronger effect = lower value.
The mark [7] stands for this setting: H69AR cells, compound alone cytotoxicity.

The source made the active and inactive calls.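 How the source made its calls, unless noted: active means viability at or under a set limit in both replicates, limit being median viability minus 3 SD (cut at about 48% in these data, passing the limit was not always enough); inconclusive means at or under the limit in just one replicate; inactive means at or above the limit in both replicates.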

This is an account of results in PubChem BioAssay.

As a reminder, the viability is a read-out of living cells in per cent, often relative to untreated cells. One may read the inhibition as the relative decrease from the control value, in per cent. Regarding `Cc1ccccc1NC(=O)c1ccc(NC(=O)c2ccco2)cc1`, the viability in assay [1] was 102% (inactive); in assay [2], 80.7% (inactive); in assay [3] (setting [6]), 79.4%; in assay [3] (setting [7]), 80.7%. For the same compound, the differential viability (reversal) in assay [3] (H69AR cells + 2 uM doxorubicin) is 1.25% (inactive). Also, the inhibition in assay [4] was -6.84% (inactive); in assay [5] it was -4.6% (inactive).
With `Cc1cc(=O)oc2c(CN3CCN(C)CC3)c(O)c(Cl)cc12`, the viability in assay [1] was 101% (inactive); in assay [2], 90.7% (inactive); in assay [3] (setting [6]), 84.5%; in assay [3] (setting [7]), 90.7%. The differential viability (reversal) in assay [3] (H69AR cells + 2 uM doxorubicin) was 6.16% (inactive). In addition, the inhibition is -6.05% (inactive) in assay [4] and -0.95% (inactive) in assay [5].
As for `Cc1ccc(S(=O)(=O)Cn2nnnc2C(C(C)C)N2CCN(C(=O)c3ccco3)CC2)cc1` (configuration not stated), the viability in assay [1] is 94.8% (inactive); in assay [2], 91.3% (inactive); in assay [3] (setting [6]) it was 83.1%; in assay [3] (setting [7]), 91.3%. Further, in assay [3] (H69AR cells + 2 uM doxorubicin), the differential viability (reversal) is 8.2% (inactive). Moreover, the values for the inhibition in assay [4] and in assay [5] were -4% (inactive) and -4.29% (inactive), respectively.
For the compound `Cc1ccc(-c2ccc(=O)n(CCC(=O)NCCN3CCCCC3C)n2)cc1` (configuration not stated), the viability is 94.9% (inactive) in assay [1], 91.3% (inactive) in assay [2], 90.2% in assay [3] (setting [6]) and 91.3% in assay [3] (setting [7]). Further, the differential viability (reversal) in assay [3] (H69AR cells + 2 uM doxorubicin) is 1.11% (inactive). Also, the inhibition in assay [4] is -4.27% (inactive); in assay [5], -5.56% (inactive).
As for `O=C(CN1C(=O)COc2ccccc21)NCCN1CCc2ccccc2C1`, the viability was 79.1% (inactive) in assay [1], 92.9% (inactive) in assay [2], 96.4% in assay [3] (setting [6]) and 92.9% in assay [3] (setting [7]). Besides, in assay [3] (H69AR cells + 2 uM doxorubicin), the differential viability (reversal) was -3.52% (inactive). Moreover, the inhibition is -4.68% (inactive) in assay [4] and -1.59% (inactive) in assay [5].
Consider `O=C(O)Cn1nc2ccccc2n1`, for which the viability is 108% (inactive) in assay [1], 93.9% (inactive) in assay [2], 90.3% in assay [3] (setting [6]) and 93.9% in assay [3] (setting [7]). Besides, in assay [3] (H69AR cells + 2 uM doxorubicin), the differential viability (reversal) was 3.65% (inactive). Moreover, the inhibition in assay [4] is -4% (inactive); in assay [5] it was 8.73% (inactive).
For the compound `Cc1c(O)c(CN2CCCC(C)C2)cc2c3c(c(=O)oc12)CCC3` (configuration not stated), the viability was 93.3% (inactive) in assay [1], 83.1% (inactive) in assay [2], 86.1% in assay [3] (setting [6]) and 83.1% in assay [3] (setting [7]). Also, in assay [3] (H69AR cells + 2 uM doxorubicin), the differential viability (reversal) is -2.96% (inactive). Besides, the inhibition was -6.97% (inactive) in assay [4] and -2.38% (inactive) in assay [5].
Take `COc1ccc(N2CCN(C(=O)CSc3ncnc4c3cnn4-c3ccccc3C)CC2)cc1`: the viability is 55.5% (inactive) in assay [1], 68.6% (inactive) in assay [2], 75.8% in assay [3] (setting [6]) and 68.6% in assay [3] (setting [7]). Also, the differential viability (reversal) in assay [3] (H69AR cells + 2 uM doxorubicin) was -7.28% (inactive). Also, the inhibition is 0.53% (inactive) in assay [4] and 16% (inactive) in assay [5].
Regarding `CCOc1ccccc1N1C(=O)CC(Sc2ncccc2C(=O)O)C1=O` (configuration not stated), the viability was 97% (inactive) in assay [1], 99.9% (inactive) in assay [2], 87.2% in assay [3] (setting [6]) and 99.9% in assay [3] (setting [7]). Besides, the differential viability (reversal) in assay [3] (H69AR cells + 2 uM doxorubicin) is 12.7% (inactive). Also, the inhibition in assay [4] was -3.29% (inactive); in assay [5], 1.59% (inactive).
Regarding `O=C(Cn1c(=O)[nH]c2ccsc2c1=O)N1CCN(c2ccc(F)cc2)CC1`, the viability in assay [1] was 91% (inactive); in assay [2] it was 87.2% (inactive); in assay [3] (setting [6]) it was 86%; in assay [3] (setting [7]), 87.2%. For the same compound, the differential viability (reversal) in assay [3] (H69AR cells + 2 uM doxorubicin) is 1.24% (inactive). In addition, the inhibition in assay [4] is -1.84% (inactive); in assay [5], 4.6% (inactive).
With `COc1cc(S(=O)(=O)N(C)C)ccc1F`, the viability in assay [1] was 95.4% (inactive); in assay [2] it was 91.7% (inactive); in assay [3] (setting [6]), 82.1%; in assay [3] (setting [7]) it was 91.7%. In addition, in assay [3] (H69AR cells + 2 uM doxorubicin), the differential viability (reversal) was 9.55% (inactive). Besides, the inhibition was -6.67% (inactive) in assay [4] and 3.65% (inactive) in assay [5].
In the case of `COc1cc2c(cc1NCc1ccccn1)oc1ccccc12`, the viability in assay [1] is 78% (inactive); in assay [2] it was 83.8% (inactive); in assay [3] (setting [6]), 94.1%; in assay [3] (setting [7]) it was 83.8%. For the same compound, the differential viability (reversal) in assay [3] (H69AR cells + 2 uM doxorubicin) is -10.3% (inactive). Moreover, the inhibition in assay [4] was -4.13% (inactive); in assay [5], 5.08% (inactive).
As to `CCS(=O)(=O)N1CCC(C(=O)N2CCOCC2)CC1`, the viability was 92.1% (inactive) in assay [1], 98.5% (inactive) in assay [2], 99.6% in assay [3] (setting [6]) and 98.5% in assay [3] (setting [7]). Moreover, the differential viability (reversal) in assay [3] (H69AR cells + 2 uM doxorubicin) was -1.11% (inactive). Further, the inhibition is -0.52% (inactive) in assay [4] and -0.16% (inactive) in assay [5].
Turning to `O=C(CCNC(=O)c1ccc(Br)o1)NC1CCCC1`, the viability is 87% (inactive) in assay [1], 95.1% (inactive) in assay [2], 78.2% in assay [3] (setting [6]) and 95.1% in assay [3] (setting [7]). The differential viability (reversal) in assay [3] (H69AR cells + 2 uM doxorubicin) is 16.9% (inactive). Besides, the results for the inhibition in assay [4] and in assay [5] were -4.4% (inactive) and 4.29% (inactive), respectively.
As for `Oc1cccc2ccc(Nc3ccccn3)nc12`, the viability was 2.4% (active) in assay [1], 1.99% (active) in assay [2], 1.5% in assay [3] (setting [6]) and 1.99% in assay [3] (setting [7]). Besides, the differential viability (reversal) in assay [3] (H69AR cells + 2 uM doxorubicin) is 0.495% (inactive). For the same compound, the inhibition in assay [4] was -4.16% (inactive); in assay [5], 2.22% (inactive).
`O=C(COc1ccccc1Cl)N1CCCC1`: the viability was 105% (inactive) in assay [1], 91.9% (inactive) in assay [2], 92.3% in assay [3] (setting [6]) and 91.9% in assay [3] (setting [7]). The differential viability (reversal) in assay [3] (H69AR cells + 2 uM doxorubicin) is -0.435% (inactive). The results for the inhibition in assay [4] and in assay [5] were 2.24% (inactive) and -4.6% (inactive), respectively.
On to `CC1CCN(CCC(=O)Nc2ccc(Br)cc2)CC1`, for which the viability in assay [1] was 88.6% (inactive); in assay [2], 89.2% (inactive); in assay [3] (setting [6]) it was 80.4%; in assay [3] (setting [7]), 89.2%. The differential viability (reversal) in assay [3] (H69AR cells + 2 uM doxorubicin) is 8.88% (inactive). The inhibition in assay [4] was -4.47% (inactive); in assay [5] it was 0.32% (inactive).
`CCC(C)c1ccc(NC(=O)C2CC2)cc1` (configuration not stated): the viability was 88.6% (inactive) in assay [1], 90.3% (inactive) in assay [2], 80.9% in assay [3] (setting [6]) and 90.3% in assay [3] (setting [7]). Moreover, in assay [3] (H69AR cells + 2 uM doxorubicin), the differential viability (reversal) was 9.41% (inactive). The values for the inhibition in assay [4] and in assay [5] were -1.82% (inactive) and 2.06% (inactive), respectively.
`COC(=O)c1[nH]c2c(c1C)C(=O)CC(c1cccs1)C2` (configuration not stated): the viability was 44.9% (inactive) in assay [1], 36.7% (active) in assay [2], 76% in assay [3] (setting [6]) and 36.7% in assay [3] (setting [7]). In assay [3] (H69AR cells + 2 uM doxorubicin), the differential viability (reversal) was -39.3% (inactive). The inhibition in assay [4] was -6.05% (inactive); in assay [5], 4.13% (inactive).
Take `Cc1ccc(-c2nc(-c3cccnc3)no2)c(C)c1`: the viability in assay [1] is 78.9% (inactive); in assay [2] it was 90.1% (inactive); in assay [3] (setting [6]), 90.7%; in assay [3] (setting [7]), 90.1%. Also, the differential viability (reversal) in assay [3] (H69AR cells + 2 uM doxorubicin) was -0.56% (inactive). Moreover, the inhibition in assay [4] was -6.49% (inactive); in assay [5], -9.52% (inactive).
Take `CC(=O)Nc1cccc(NC(=O)CSc2nnnn2C(C)C)c1`: the viability in assay [1] is 97.5% (inactive); in assay [2], 99.2% (inactive); in assay [3] (setting [6]), 84.5%; in assay [3] (setting [7]) it was 99.2%. The differential viability (reversal) in assay [3] (H69AR cells + 2 uM doxorubicin) was 14.7% (inactive). Also, the figures for the inhibition in assay [4] and in assay [5] were -8.03% (inactive) and 4.13% (inactive), respectively.
